Measured values gathered from unrelated publications.
Target: Calcium/calmodulin-dependent protein kinase type II subunit beta (CAMK2B, Homo sapiens, UniProt Q13554)

N#CC1(c2ccccn2)CCN(Cc2cc(C(=O)O)c(=O)n3ccccc23)CC1 has a remaining binding of 100% (cell-free assay; competition with immobilised ligand; 1 µM).
With C#Cc1n[nH]c2c(-c3cn(C(C)c4ccccn4)c(=O)[nH]c3=O)cc(F)cc12 (centres unmarked) the inhibition was 4.3% (enzyme activity; inhibitor; 1 µM).
For O=c1[nH]c2ccccc2n1C1CCN(Cc2ccc(-c3[nH]c4cc5ncnc5cc4nc3-c3ccccc3)cc2)CC1, the remaining activity was 104% (enzyme activity; 0.5 µM).
For Cn1cc(-c2cccc(N3CCc4c(sc5c4CC(C)(C)C5)C3=O)c2CO)cc(Nc2ccncn2)c1=O, the inhibition was 12% (enzyme activity; inhibitor; 1 µM).
For Cc1nn(C)cc1-c1nc2c(N3CCN(Cc4ccc(Cl)cc4)CC3)c(Cl)cnc2[nH]1, the remaining binding was 94% (binding; competition with immobilised ligand; 1 µM).
The remaining activity of CC(C)(C)c1cc(C=C(C#N)C#N)cc(Br)c1O is reported as 99.3% (enzyme activity; inhibitor; 0.5 µM).
Cn1cncc1[C@@](O)(COc1ccc(C#N)cc1-c1ccc(OC(F)(F)F)cc1)c1ccc(C#N)cc1 gave a remaining binding of 90% (cell-free assay; competition with immobilised ligand; 1 µM).
For Cn1cc(-c2cc(F)cc(N3CCn4c(cc5c4CCCC5)C3=O)c2CO)cc(Nc2ccc(N3CCN(C4COC4)CC3)cn2)c1=O, the inhibition was 7% (enzyme activity; inhibitor; 0.1 µM).
The remaining binding of Nc1ncc(-c2nc(N3CCOCC3)nc(N3CCOCC3)n2)c(C(F)F)n1 is reported as 69% (binding; competition with immobilised ligand; 10 µM).
With C#Cc1n[nH]c2c(-c3cn([C@@H](C)c4ccccc4)c(=O)[nH]c3=O)cc(F)cc12 the inhibition was 6.5% (enzyme activity; inhibitor; 0.1 µM).
With COc1ncccc1-c1cnn2ccc(N3CCN(C(=O)OC(C)C)CC3)nc12 the remaining binding was 81% (binding; competition with immobilised ligand; 1 µM).
